Bioassay records (PubChem BioAssay)
M4 antag: human M4 muscarinic receptor antagonists, primary screen, CHO cells, Fluo-8 calcium fluorescence; Muscarinic acetylcholine receptor M4 (Homo sapiens), P08173; inhibition, % at 3 µM; AID 624125, 2012; 360,000 tested, 0.73% active; CHO-hM4 cells, ACh EC80;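 active means inhibition above its plate's cutoff, the mean inhibition of sample wells plus 3 SD, cut at about 27% in these data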;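 further: 0% = acetylcholine EC80 with DMSO and 100% = DMSO without agonist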
CHRM4 PAM: human M4 muscarinic receptor positive allosteric modulators, primary screen, CHO-K1 cells, Fluo-8 calcium fluorescence; Muscarinic acetylcholine receptor M4 (Homo sapiens), P08173; CHO-K1 hM4/Gqi5, ACh EC20; 0% = ACh EC20, 100% = maximal ACh; activation, % at 3 µM; 360,000 tested, 0.4% active;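 active means activation above its plate's cutoff, the mean activation of sample wells plus 3 SD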
CHRM4 agonist: human M4 muscarinic receptor agonists, primary screen, CHO-K1 cells, Fluo-8 calcium fluorescence; CHO-K1 hM4/Gqi5; vehicle 0%, full acetylcholine response 100%; activation, % at 3 µM; 360,000 tested, 0.14% active;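 active means activation above the run mean over all test wells plus 3 SD, cut at about 32% in these data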;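 further: peak over basal fluorescence ratio per well then scaled between controls; 0% = DMSO wells and 100% = acetylcholine at EC100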
CHRM5 agonist: human M5 muscarinic receptor agonists, primary screen, CHO-K1 cells, Fluo-8 calcium fluorescence; CHO-K1 hM5 cells; 0% DMSO wells, 100% maximal acetylcholine response; activation, % at 3 µM; 360,000 tested, 0.19% active; AID 624037, 2012;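 active means activation above the run's mean over test compounds plus 3 SD, cut at about 23% in these data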;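 further: signal is peak over basal fluorescence ratio across the kinetic read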
Target sequence (P08912 whole entry, looked up): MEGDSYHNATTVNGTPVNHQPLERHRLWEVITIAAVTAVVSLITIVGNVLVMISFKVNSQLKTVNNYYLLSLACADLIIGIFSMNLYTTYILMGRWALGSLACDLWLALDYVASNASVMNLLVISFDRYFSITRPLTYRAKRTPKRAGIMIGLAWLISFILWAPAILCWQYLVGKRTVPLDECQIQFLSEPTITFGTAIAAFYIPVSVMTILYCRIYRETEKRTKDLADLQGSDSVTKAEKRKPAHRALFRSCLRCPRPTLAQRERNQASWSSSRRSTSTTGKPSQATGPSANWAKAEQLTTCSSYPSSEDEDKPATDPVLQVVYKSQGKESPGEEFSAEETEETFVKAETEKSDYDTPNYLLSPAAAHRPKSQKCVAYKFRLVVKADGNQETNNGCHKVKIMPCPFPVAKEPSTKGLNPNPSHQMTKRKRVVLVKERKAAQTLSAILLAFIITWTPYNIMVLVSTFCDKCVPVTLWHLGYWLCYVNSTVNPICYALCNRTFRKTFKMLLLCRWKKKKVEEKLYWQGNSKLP
CHRM5 antagonist: human M5 muscarinic receptor antagonists, primary screen, CHO cells, Fluo-8 calcium fluorescence; Muscarinic acetylcholine receptor M5 (Homo sapiens), P08912; inhibition, % at 3 µM; 360,000 tested, 0.59% active; CHO-hM5 cells, ACh EC80; AID 624040, 2012;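 active means inhibition above a per-plate cutoff, the mean of that plate's test compounds plus 3 SD, cut at about 27% in these data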;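 further: 0% = acetylcholine EC80 with DMSO and 100% = DMSO without agonist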
M5 PAM: human M5 muscarinic receptor positive allosteric modulators, primary screen, CHO-K1 cells, Fluo-8 calcium fluorescence | activation, % at 3 µM | Muscarinic acetylcholine receptor M5 (Homo sapiens), P08912 | CHO-K1 hM5, ACh EC20 PAM; 0% = ACh EC20, 100% = ACh EC100 | 360,000 tested, 0.3% active;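 active means activation above the run cutoff, the mean activation of all test compounds plus 3 SD, cut at about 18% in these data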
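system = human M5 receptor in CHO-K1 cells | compound = one concentration, 3 µM final (nominal) | schedule = Post-acetylcholine fluorescence recording 140 s | signal = Fluo-8 calcium dye fluorescence, kinetic read | benchmarks = low control EC20 acetylcholine (0%), high control EC100 acetylcholine (100%) | repeats = singlicate, one well per test compound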
An asterisk follows results filed as active. Shown are actives, neighbours in structure and some others; about 1.8% of the full set was active somewhere.

SMILES	M4 antag	CHRM4 PAM	CHRM4 agonist	CHRM5 agonist	CHRM5 antagonist	M5 PAM
Cc1ccc(CNC(=O)CCc2nc3ccccc3c(=O)[nH]2)cc1	2.1	-3.0	0.5	-4.9	-9.7	35.8*
COc1ccccc1N1CCN(CCCCCCOc2ccc(F)cc2)CC1	1.8	-11.6	5.4	-6.2	39.1*	-18.9
CN1CCN(CCCNC(=O)CCc2nnc3n(Cc4ccccc4Cl)c(=O)c4ccccc4n23)CC1	-6.2	15.9*	1.8	-5.6	-1.4	4.7
Cn1c(=Nc2ccc(N3CCOCC3)cc2)ccc2ccccc21	20.6	-5.1	1.6	-1.9	39.3*	-21.1
COc1ccc(C2C(C(=O)O)CCC(=O)N2c2ccc(OC)cc2)cc1 (stereo unspecified)	2.0	-3.8	1.6	0.6	-5.2	-4.4
CCOC(=O)N1CCC(N2C(=O)c3ccc(C(=O)NCc4ccc(F)cc4)cc3C2=O)CC1	-2.9	2.6	1.1	1.8	-0.1	-1.9
O=C(O)c1nn(CC(=O)N2CCCCCC2)c(=O)c2ccccc12	4.1	-0.9	0.3	-0.7	10.0	1.6
CN(c1ccccc1)S(=O)(=O)c1ccc(NC(=O)c2ccccc2)cc1	5.0	-7.8	4.5	-2.0	8.7	-10.4
CCC(=O)N1CCc2nc(-c3ccccc3)sc2C1	4.0	-8.9	3.3	-0.2	12.4	-15.5
Cc1cc(F)ccc1S(=O)(=O)N1CCCOC1CNC(=O)C(=O)NCCCN1CCOCC1 (stereo unspecified)	1.0	3.0	0.0	-2.2	10.1	-6.0
Cn1c(SCC(=O)NC2CCCC2)nnc1-c1ccncc1	-2.5	1.7	0.3	-0.6	-11.0	-10.5
Nc1ncnc2nc(SCc3ccc(Cl)cc3Cl)[nH]c12	-5.0	0.0	4.2	-4.2	2.8	-10.2
O=C(NCc1ccccn1)C(=O)N/N=C/c1ccccc1O	46.6*	-7.9	-1.2	-4.0	-2.9	3.8
NC(=O)CC(NC(=O)Cc1cccc2ccccc12)c1ccc(NC2CC3CCC2C3)c([N+](=O)[O-])c1 (stereo unspecified)	0.0	9.7	-0.8	4.7	-7.4	19.2*
c1ccc2c(Nc3ccc4c(c3)OCCO4)c3c(nc2c1)CCCC3	-4.4	-9.9	2.5	-9.1	43.7*	-20.1
CN1CCN(C(=O)OC2CC3CC2[C@H]2CCCCN2C3=O)CC1 (stereo partly specified)	-11.3	8.4	1.1	-4.4	-7.1	2.8
Cc1ccc(N2C(=O)N(CC(=O)Nc3ccccc3C)C(=O)C2C)cc1 (stereo unspecified)	-15.7	8.2	2.5	1.7	-39.9	19.4*
CCNC(=O)C1(C)CCCN(C(=O)c2cc(OC)ccc2Br)C1 (stereo unspecified)	-5.9	2.8	0.1	2.1	-3.0	0.6
Cc1onc(-c2c(F)cccc2Cl)c1C(=O)Nc1ccc(S(=O)(=O)N2CCOCC2)cc1	-1.7	0.0	4.2	-1.1	10.0	-0.8
C[C@H](CO)N1C[C@H](C)[C@@H](CN(C)C(=O)Nc2ccc3c(c2)OCO3)Oc2c(NC(=O)Nc3ccc4c(c3)OCO4)cccc2C1=O	26.9*	-6.7	21.4	2.2	22.7	-24.5
CC1CCCCN1CCCNC(=O)C1CCN(c2nc3ccccc3o2)CC1 (stereo unspecified)	54.7*	-15.9	1.0	-5.2	0.0	3.0
N=C1N(/N=C/c2ccccc2)C(=Nc2ccccc2)C(=S)N1c1ccccc1	54.9*	-25.7	0.9	-2.0	-4.0	-0.4
CCN(CC)CCNC(=O)c1ccc(NC(C)=O)cc1	-14.3	2.1	1.8	0.1	1.3	-1.6
CSc1ccc(S(=O)(=O)N(CC(=O)NN=C2CCN(C)CC2)c2ccc(C)cc2)cc1	-8.1	17.3	2.1	4.8	-3.8	23.0*
Cc1cc(C)c2c(=O)n(CC(=O)Nc3cccc(Cl)c3C)sc2n1	69.6*	-37.0	66.6*	27.5*	21.4	-9.1
SMILES	M4 antag	CHRM4 PAM	CHRM4 agonist	CHRM5 agonist	CHRM5 antagonist	M5 PAM
O=C(O)c1ccccc1Cc1nc2cc(Cl)ccc2c(=O)[nH]1	8.5	-4.3	-0.5	1.7	12.8	5.6
CN1CCN(CCn2c(=S)[nH]c3ccccc3c2=O)CC1	-2.8	-6.4	1.8	-5.9	33.0*	-17.8
Cc1nn(CC(=O)Nc2ccc(C(=O)N3CCCC3)cc2)c(=O)c2ccccc12	-7.6	9.7	-1.7	2.7	18.7	38.7*
O=C(Nc1ccccc1)OCc1cncs1	2.4	5.9	5.8	-0.9	-2.3	18.3*
COc1cc(OC)c(OC)cc1CN1CCN(Cc2ccc(C(F)(F)F)cc2)CC1	-8.8	3.7	1.0	0.5	-6.9	22.2*
C#CCOCCOCCOCCNc1nc(N2CCN(C(=O)CCCCCCCCCCNC(=O)[C@H](CCCCN)n3cc(C)nn3)CC2)nc(N2CCN(C(=O)CCCCCCCCCCNC(=O)[C@@H]([C@H](C)O)n3cc(C)nn3)CC2)n1	1.5	-4.3	21.5	-10.0	8.5	-0.2
N#C/C(=C\c1cccnc1)c1ccccc1[N+](=O)[O-]	5.6	-3.4	1.3	-3.0	17.0	1.0
CCn1cc(C(=O)NCc2ccco2)c(=O)c2ccc(C)nc21	-21.9	18.9*	1.4	-0.7	-10.4	13.0
CCc1ccc(CN2CCCC(C(=O)Nc3ccc(-c4cscn4)cc3)C2)o1 (stereo unspecified)	-0.5	-3.5	3.4	-2.5	-12.1	9.3
CCCNNC(=O)C(O)(c1ccccc1)c1ccccc1	-3.2	3.3	0.1	0.5	-3.6	-4.2
CCN(CC)CC#CC(O)(c1ccccc1)c1ccccc1	88.5*	-24.3	0.3	-11.3	98.1*	-16.4
CC1(C)CC(=O)c2c(O)cc(OCC(=O)Nc3ccc(S(N)(=O)=O)cc3)cc2O1	-5.5	2.2	2.8	1.5	6.0	-2.9
CC(=O)OCCNc1cc(Sc2nc3ccccc3[nH]2)c2nonc2c1[N+](=O)[O-]	40.8*	-5.3	1.9	-3.0	19.7	-6.5
CS(=O)(=O)N1CCC(C(=O)Nc2ccc(C(N)=O)cc2)CC1	5.1	-1.9	-0.7	-2.8	13.8	-7.1
